Bioassay records from PubChem.
Yeast growth inh = growth inhibitors of yeast BB579 in restrictive medium, primary screen, yeast lifespan-shortening project, S. cerevisiae | OD615, 48 h | inhibition, % at 10 µM | actives 0.51% (n = 140,000);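 active means inhibition above a set limit, 3 SD over the mean compound inhibition, cut at about 44% in these data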
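Detection: OD615 turbidity measurement; Material: Saccharomyces cerevisiae DeaD strain BB579, replicative lifespan model yeast; Timing: 48 h exposure, 30 °C; Doses: single 10 µM dose; Medium: CSMM-D restrictive synthetic medium containing dextrose (glucose); Controls: amphotericin B at 10 µg/mL as positive control.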
RAM inhibit = inhibitors of the yeast RAM network, primary screen, dse1pr::URA3 reporter, 5-FOA selection | actives 1.8% (n = 190,000) | S. cerevisiae dse1pr::URA3 reporter, 5-FOA growth OD615, 2 d; analog-sensitive cbk1-as2 kinase mutant strain | inhibition, % at 50 µM;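 active means inhibition above a set limit, 3 SD over mean compound inhibition, cut at about 8.4% in these data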;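 further: inhibition rescues growth on 5-FOA so higher OD means more RAM inhibition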
Phagocytosis inh = inhibitors of macrophage phagocytosis, primary screen, imaging, J774A.1 cells, IgG beads; actives 0.07% (n = 110,000); inhibition, % at 5 µM; J774A.1 macrophage IgG-bead phagocytosis;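 active means inhibition above the mean of the plate negative controls plus 5 SD, cut at about 13% in these data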;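 further: phagocytic index as fraction of beads internalized from green versus red external bead signal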
Measles CPE = compounds protecting cells from measles virus cytopathic effect, primary screen, measles RdRp inhibitor project, single point, MLSMR library, absorbance; Measles virus-infected cells, CPE protection; protection (pct of control), % at 4 µM; actives 1.5% (n = 140,000); AID 841, 2007; in the data active means protection mostly above about 24%, no sharp cut-off; inactive means mostly below about 26%
Yeast life ext = compounds extending yeast replicative lifespan, primary screen, S. cerevisiae, OD615 | S. cerevisiae growth with nicotinamide; deaD strain in restrictive glucose medium | inhibition of the nicotinamide effect, % at 10 µM | actives 0.68% (n = 130,000) | AID 775, 2007;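 active means inhibition above a set limit, placed 3 SD over the median of all compounds, cut at about 26% in these data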
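Assay system: engineered S. cerevisiae DeaD replicative-lifespan strain, galactose-grown log-phase cells; medium: restrictive CSMM-D dextrose medium; also added: nicotinamide, 1.5 mM, co-present with compound; schedule: 48 h compound exposure at 30 °C, humidified; detection: absorbance at 615 nm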
Hits are given with their value; - = inactive; . = not tested or not shown. Hits are enriched below; roughly 3.6% of the tested compounds scored in any of these assays.

SMILES | Yeast growth inh | RAM inhibit | Phagocytosis inh | Measles CPE | Yeast life ext
COC(=O)c1c(NC(C)=O)sc(C)c1C | . | - | . | . | .
Cc1cc(C(=O)Nc2cccc3ccccc23)n(-c2ccccc2)n1 | . | - | . | . | .
Cc1n[nH]c(=O)nc1NCc1ccc(Cl)cc1 | - | - | - | 36 | -
O=C(Oc1ccc2c3c(c(=O)oc2c1)CCC3)c1ccccc1[N+](=O)[O-] | - | - | - | - | -
O=C1c2ccccc2C(O)N1Cc1cccs1 (stereo not given) | . | - | . | . | .
COc1ccccc1C(=O)C1CCCN(C(=O)c2ccccn2)C1 (stereo not given) | . | - | . | . | .
CC(OC(=O)c1cc(S(=O)(=O)N(C)c2ccccc2)ccc1Cl)C(=O)Nc1ccc2c(c1)OCCO2 (stereo not given) | - | - | - | - | -
CC(C)c1ccc(C(=O)N(c2ccccn2)C(C)c2ccco2)cc1 (stereo not given) | - | - | - | - | -
O=c1[nH][nH]cc1C=Nc1ccccc1O | 50.3 | - | . | - | -
CCC(C)(C)n1nnnc1C(c1ccc(OC)c(OC)c1)N1CCN(c2ccc(F)cc2)CC1 (stereo not given) | - | - | . | - | -
COC(=O)C1=C(C)Nc2c(c(=O)n(C)c(=O)n2C)C1c1ccc(Cl)cc1 (stereo not given) | - | - | - | - | -
CC(=O)Nc1cccc(-c2csc(Nc3ccc(C)cn3)n2)c1 | - | - | - | 53 | -
CCOC(=O)c1sc(/N=C/c2c(O)ccc3ccccc23)cc1C | - | 9.0 | - | - | -
CNC(=O)COC(=O)COc1ccc2c(C)cc(=O)oc2c1 | . | - | . | . | .
CCN(CC(=O)N1CCN(c2ccccc2)CC1)S(=O)(=O)c1ccc(C)cc1 | - | - | - | 63 | -
COc1ccc(CCNC2CC(=O)N(C3CCCCC3)C2=O)cc1OC (stereo not given) | . | - | . | . | .
CCN(CC(=O)N1CCOCC1)S(=O)(=O)c1ccc(C)cc1 | - | - | - | - | -
CCOCCCNc1nc2ccccc2[nH]1 | - | - | - | 46 | -
O=C(Oc1ccc2c(-c3ccccc3)cc(=O)oc2c1)C1CCCCC1 | - | 9.3 | - | - | -
COc1ccc(N2CCN(C(=O)CSc3nnc(NC(=O)C4CCC4)s3)CC2)cc1 | . | - | . | . | .
CC(C)OC(=O)c1c(NC(=O)CCC(=O)O)sc2c1CCCCC2 | - | 8.5 | - | - | -
COc1ccccc1OCCn1c(C(C)O)nc2ccccc21 (stereo not given) | - | - | - | 75.9 | -
CC1CCCN(c2nc3c(c(=O)[nH]c(=O)n3C)n2CCCc2ccccc2)C1 (stereo not given) | - | - | - | 42.0 | -
CCN(CC)c1ccc(C(=O)OCC(=O)Nc2cccc(S(=O)(=O)NC3=NCCCCC3)c2)cc1 | - | - | - | - | -
Cn1c2ccccc2c(=O)c2c(=O)n(-c3ccccc3)c(C3CCCCC3)nc21 | - | - | . | - | -
SMILES | Yeast growth inh | RAM inhibit | Phagocytosis inh | Measles CPE | Yeast life ext
C/C(O)=c1/ccc2cccc3nc(C)nc1c23 | 69 | - | - | 113 | -
COc1ccc(/C=C2\SC(=NCc3ccccc3)N(Cc3ccccc3)C2=O)cc1OC | - | 9.4 | - | - | -
Cc1c(NC(=O)C(=O)/C=C(/O)c2ccccc2)c(=O)n(-c2ccccc2)n1C | - | - | . | - | 67
Cc1cc(C(=O)Nc2nnc(C3CCCCC3)s2)no1 | - | - | - | - | -
Cc1cc2ncn(/N=C/c3cccnc3)c2cc1C | - | - | - | - | -
O=C(CSc1cccc2cccnc12)OCC(=O)c1ccccc1 | - | - | . | - | -
CCOc1ccccc1C(=O)N[C@H](C(=O)OCc1cc(=O)oc2cc(C)ccc12)C(C)C | - | 9.7 | - | . | -
Cc1ccccc1NS(=O)(=O)c1ccc(OCC(=O)NCc2ccccn2)cc1 | . | - | . | . | .
CC(C)NC(=S)NCc1cccnc1 | - | - | - | 51 | -
CCOC(=O)N1CCN(c2cc(=O)n(-c3cccc(C)c3)c(=O)[nH]2)CC1 | . | - | . | . | .
COc1cc(/C=C/C(=O)OCC(=O)NCCC2=CCCCC2)ccc1O | . | - | . | . | .
Cc1ccc2c(c1)N(CC(=O)OC(CC(C)C)C(=O)NC1CCCC1)C(=O)CO2 (stereo not given) | - | 8.7 | - | - | -
CCCCn1c(-c2nonc2N)nc2ccccc21 | - | . | . | - | -
Cc1ccccc1NC(=S)c1nc2ccccc2[nH]1 | 50 | - | - | - | -
